From ChEMBL document CHEMBL1155941, “Solid-phase synthesis and biological evaluation of a parallel library of 2,3-dihydro-1,5-benzothiazepines” (Bioorg Med Chem, 2008)

Tests used:
[1] = test system: Agrobacterium tumefaciens; assay: Inhibition of Agrobacterium tumefaciens-induced tumor growth in potato tuber disk at 100 ppm after 21 days
[2] = test system: Agrobacterium tumefaciens; assay: Inhibition of Agrobacterium tumefaciens-induced tumor growth in potato tuber disk after 21 days; type: functional, organism-based
Procedure, shortened: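 Potato disk bioassay: red-skinned potatoes surface-sterilized in 0.1% HgCl₂. Disks were inoculated with a 48-h culture of A. tumefaciens AT-10 containing test sample at 10, 100 or 1000 ppm. Tumors were counted under a dissecting microscope, with tests run in replicate. Percent inhibition came from the average tumor count per sample versus control; IC₅₀ was calculated by a literature procedure.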

Cholinesterase = Cholinesterase (Homo sapiens, UniProt P06276); assay: Inhibition of BchE
Procedure, shortened: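 Ellman-type assay: enzyme, DTNB and test compound (dissolved in EtOH) were mixed in sodium phosphate buffer pH 8.0 and incubated 15 min at 25 °C. Reactions were run in triplicate. % inhibition = (E–S)/E × 100, where E is enzyme activity without compound. IC50 was derived from inhibition across increasing compound concentrations.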

Micrococcus luteus = assay: Antimicrobial activity against Micrococcus luteus assessed as inhibition zone diameter after 24 hrs by agar well diffusion method; type: functional
Procedure, shortened: (§1)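 Agar well diffusion: broth culture of about 10⁶ CFU/ml mixed into nutrient agar at 45 °C and poured into plates. 8-mm wells received test sample at 1 mg/ml in DMSO. DMSO was the negative control and roxithromycin (1 mg/ml) the positive control. Triplicate plates were incubated 37 °C, 24 h. Complete-inhibition zone diameter (mm) was measured, with growth inhibition referenced to roxithromycin.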

[3] = test system: Agrobacterium tumefaciens; assay: Inhibition of Agrobacterium tumefaciens-induced tumor growth in potato tuber disk at 10 ppm after 21 days
[4] = test system: Agrobacterium tumefaciens; assay: Inhibition of Agrobacterium tumefaciens-induced tumor growth in potato tuber disk at 1000 ppm after 21 days
[5] = test system: Salmonella enterica subsp. enterica; assay: Antimicrobial activity against Salmonella setubal ATCC 19196 assessed as inhibition zone diameter after 24 hrs by agar well diffusion method; type: functional, Salmonella enterica subsp. enterica serovar Setubal
Procedure, shortened: as §1

Escherichia coli = assay: Antimicrobial activity against Escherichia coli ATCC 1522 assessed as inhibition zone diameter after 24 hrs by agar well diffusion method; type: functional
Procedure, shortened: as §1

[6] = test system: Bordetella bronchiseptica; assay: Antimicrobial activity against Bordetella bronchiseptica ATCC 4617 assessed as inhibition zone diameter after 24 hrs by agar well diffusion method; type: functional
Procedure, shortened: as §1

Klebsiella aerogenes = assay: Antimicrobial activity against Enterobacter aerogenes ATCC 13048 assessed as inhibition zone diameter after 24 hrs by agar well diffusion method; type: functional
Procedure, shortened: as §1

Acetylcholinesterase = Acetylcholinesterase (Homo sapiens, UniProt P22303); assay: Inhibition of AchE
Sequence of Acetylcholinesterase (P22303 whole entry): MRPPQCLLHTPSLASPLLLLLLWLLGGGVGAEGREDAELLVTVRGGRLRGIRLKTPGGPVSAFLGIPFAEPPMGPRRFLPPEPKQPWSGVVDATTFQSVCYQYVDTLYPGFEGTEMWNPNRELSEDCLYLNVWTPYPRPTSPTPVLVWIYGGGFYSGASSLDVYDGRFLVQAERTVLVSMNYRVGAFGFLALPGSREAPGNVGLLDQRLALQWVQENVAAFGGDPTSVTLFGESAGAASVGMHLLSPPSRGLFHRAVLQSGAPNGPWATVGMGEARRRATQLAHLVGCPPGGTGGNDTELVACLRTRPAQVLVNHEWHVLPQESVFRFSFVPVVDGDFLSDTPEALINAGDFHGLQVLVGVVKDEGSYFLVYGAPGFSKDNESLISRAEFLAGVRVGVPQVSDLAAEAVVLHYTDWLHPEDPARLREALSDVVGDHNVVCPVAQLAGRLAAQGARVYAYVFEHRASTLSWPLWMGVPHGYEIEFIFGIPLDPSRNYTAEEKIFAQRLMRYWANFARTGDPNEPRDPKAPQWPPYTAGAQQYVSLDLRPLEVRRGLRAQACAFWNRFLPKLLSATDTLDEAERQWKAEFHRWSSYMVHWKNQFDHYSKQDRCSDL

Sequence of Cholinesterase (P06276 whole entry): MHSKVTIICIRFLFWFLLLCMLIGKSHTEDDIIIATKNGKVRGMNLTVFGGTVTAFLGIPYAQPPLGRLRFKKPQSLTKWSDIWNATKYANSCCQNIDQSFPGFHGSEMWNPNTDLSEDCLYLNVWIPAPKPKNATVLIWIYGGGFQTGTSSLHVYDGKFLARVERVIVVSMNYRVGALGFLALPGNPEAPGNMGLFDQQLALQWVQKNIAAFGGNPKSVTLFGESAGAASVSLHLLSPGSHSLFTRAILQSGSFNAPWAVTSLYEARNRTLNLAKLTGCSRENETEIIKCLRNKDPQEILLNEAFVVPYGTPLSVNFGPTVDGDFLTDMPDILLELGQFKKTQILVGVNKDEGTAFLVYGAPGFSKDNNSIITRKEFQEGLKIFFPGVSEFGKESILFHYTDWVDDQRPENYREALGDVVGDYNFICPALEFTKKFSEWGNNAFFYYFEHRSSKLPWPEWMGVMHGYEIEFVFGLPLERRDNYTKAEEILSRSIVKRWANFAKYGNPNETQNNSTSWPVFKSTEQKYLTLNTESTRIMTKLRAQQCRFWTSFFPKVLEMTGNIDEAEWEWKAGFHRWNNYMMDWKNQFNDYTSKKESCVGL

Compound | inhibition (INH) [1] | IC50 [2] | IC50 (Cholinesterase) | inhibition zone (IZ) (Micrococcus luteus) | inhibition (INH) [3] | inhibition (INH) [4] | inhibition zone (IZ) [5] | inhibition zone (IZ) (Escherichia coli) | inhibition zone (IZ) [6] | inhibition zone (IZ) (Klebsiella aerogenes) | IC50 (Acetylcholinesterase)
Oc1cccc(C2=Nc3ccccc3SC(c3cccc(Cl)c3)C2)c1 (centres undefined) | 80.8% | 14.01 ppm | 29.4 µM | 11.5 mm | 68% | 93.6% |  |  |  |  | 
COc1cccc(C2CC(c3cccc(O)c3)=Nc3ccccc3S2)c1 (centres undefined) | 84.2% | 3.28 ppm |  |  | 67.142% | 100% |  |  |  |  | 
CC[C@H]1OC(=O)[C@H](C)[C@@H](O[C@H]2C[C@@](C)(OC)[C@@H](O)[C@H](C)O2)[C@H](C)[C@@H](O[C@@H]2O[C@H](C)C[C@H](N(C)C)[C@H]2O)[C@](C)(O)C[C@@H](C)/C(=N\OCOCCOC)[C@H](C)[C@@H](O)[C@]1(C)O [ROXITHROMYCIN] |  |  |  | 15 mm |  |  | 12 mm | 14 mm | 13 mm | 12 mm | 
Oc1cccc(C2=Nc3ccccc3SC(c3cccc(O)c3)C2)c1 (centres undefined) | 48.9% | 179.3 ppm | 4.7 µM |  | 36.1% | 100% |  |  |  |  | 71.1 µM
Oc1cccc(C2=Nc3ccccc3SC(c3ccncc3)C2)c1 (centres undefined) | 80% | 6.1 ppm |  |  | 55.1% | 100% |  |  |  |  | 
COc1ccc(C2CC(c3cccc(O)c3)=Nc3ccccc3S2)cc1OC (centres undefined) | 82.7% | 8.23 ppm | 19.7 µM |  | 70.2% | 100% |  |  |  |  | 
Oc1cccc(C2=Nc3ccccc3SC(c3ccc(Br)s3)C2)c1 (centres undefined) | 91.4% | 11.2 ppm |  |  | 80.3% | 92.8% |  |  |  |  | 
Oc1cccc(C2=Nc3ccccc3SC(c3ccccc3)C2)c1 (centres undefined) | 97.8% | 5.41 ppm | 1420 µM |  | 72.3% | 100% |  |  |  |  | 40 µM
COc1ccccc1/C=C/C(=O)c1cccc(O)c1 |  | 3.1 ppm |  |  |  |  |  |  |  |  | 
O=[N+]([O-])c1cccc(C2CC(c3cccc(O)c3)=Nc3ccccc3S2)c1 (centres undefined) | 57.4% | 26.2 ppm |  | 10 mm | 42.5% | 100% |  |  |  |  | 
Cc1ccc(C2CC(c3cccc(O)c3)=Nc3ccccc3S2)cc1 (centres undefined) | 72.3% | 30.7 ppm | 75.2 µM |  | 65.9% | 87.2% |  |  |  |  | 49.4 µM
COc1ccccc1C1CC(c2cccc(O)c2)=Nc2ccccc2S1 (centres undefined) | 87.1% | 7.06 ppm | 4.65 µM |  | 81.42% | 98.5% |  |  |  |  | 
Oc1cccc(C2=Nc3ccccc3SC(c3ccc(Br)cc3)C2)c1 (centres undefined) | 63.8% | 61.5 ppm |  |  | 21.2% | 85.1% |  |  |  |  | 
Oc1cccc(C2=Nc3ccccc3SC(c3ccccc3Cl)C2)c1 (centres undefined) | 93.6% | 6.94 ppm |  |  | 74.4% | 95.7% |  |  |  |  | 
COc1ccc(C2CC(c3cccc(O)c3)=Nc3ccccc3S2)cc1 (centres undefined) | 78.7% | 4.69 ppm |  |  | 57.4% | 100% |  |  |  |  | 
Oc1cccc(C2=Nc3ccccc3SC(c3cccs3)C2)c1 (centres undefined) | 100% | 4.8 ppm | 3.97 µM |  | 87.2% | 100% |  |  |  |  | 5.9 µM
CC[C@]1(O)C[C@H]2CN(CCc3c([nH]c4ccccc34)[C@@](C(=O)OC)(c3cc4c(cc3OC)N(C=O)[C@H]3[C@@](O)(C(=O)OC)[C@H](OC(C)=O)[C@]5(CC)C=CCN6CC[C@]43[C@@H]65)C2)C1 [VINCRISTINE] |  | 0.003 ppm |  |  |  |  |  |  |  |  | 
Oc1ccc(C2CC(c3cccc(O)c3)=Nc3ccccc3S2)cc1 (centres undefined) | 48.9% | 237.9 ppm |  |  | 27.6% | 100% |  |  |  |  | 
CN(C)c1ccc(C2CC(c3cccc(O)c3)=Nc3ccccc3S2)cc1 (centres undefined) | 44.6% | 192.5 ppm | 34.4 µM | 10 mm | 38.2% | 100% | 9 mm | 11 mm | 9 mm | 11 mm | 
Oc1cccc(C2=Nc3ccccc3SC(c3cccnc3)C2)c1 (centres undefined) | 38.2% | 926.2 ppm |  |  | 29.7% | 51% |  |  |  |  | 
Oc1cccc(C2=Nc3ccccc3SC(c3ccc(Cl)cc3)C2)c1 (centres undefined) | 68% | 9 ppm | 79.6 µM |  | 51.93% | 74.4% |  |  |  |  | 18.8 µM
Oc1cccc(C2=Nc3ccccc3SC(c3ccc(F)cc3)C2)c1 (centres undefined) | 34% | 1232 ppm |  |  | 25.5% | 40.4% |  |  |  |  | 
COc1cc(C2CC(c3cccc(O)c3)=Nc3ccccc3S2)ccc1O (centres undefined) | 40.4% | 247.3 ppm |  | 10 mm | 36.1% | 95.7% | 10 mm | 9.5 mm | 10 mm | 11 mm | 
COc1ccc(/C=C/C(=O)c2cccc(O)c2)cc1OC |  | 5.8 ppm |  |  |  |  |  |  |  |  | 
Oc1cccc(C2=Nc3ccccc3SC(c3ccccc3F)C2)c1 (centres undefined) | 40.4% | 295.5 ppm |  |  | 31.9% | 91.4% |  |  |  |  | 70.6 µM
